The values below come from ChEMBL document CHEMBL1833953, “Design, synthesis, and evaluation of a novel dual FMS-like tyrosine kinase 3/stem cell factor receptor (FLT3/c-KIT) inhibitor for the treatment of acute myelogenous leukemia” (J Med Chem, 2011).

The target in data set [1] is Mast/stem cell growth factor receptor Kit (Homo sapiens, UniProt P10721). The data set can be described thus: Displacement of [33P]ATP from human recombinant c-KIT domain after 20 mins by scintillation counting. The method in brief: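 Radiometric kinase assay run in 100 mM HEPES pH 7.5 with 10 mM MgCl2, 25 mM NaCl, 0.01% BSA, 1 mM DTT and 0.5 mg/mL polyE4Y. Enzyme was 5 nM c-KIT with 700 μM 33P-ATP; inhibitor was added from DMSO. The reaction was started with ATP/substrate, run 20 min, stopped with 20% TCA/4 mM ATP, filtered, washed with 5% TCA and counted by scintillation.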
Chain of Mast/stem cell growth factor receptor Kit (P10721 whole entry, the tested form may be a part): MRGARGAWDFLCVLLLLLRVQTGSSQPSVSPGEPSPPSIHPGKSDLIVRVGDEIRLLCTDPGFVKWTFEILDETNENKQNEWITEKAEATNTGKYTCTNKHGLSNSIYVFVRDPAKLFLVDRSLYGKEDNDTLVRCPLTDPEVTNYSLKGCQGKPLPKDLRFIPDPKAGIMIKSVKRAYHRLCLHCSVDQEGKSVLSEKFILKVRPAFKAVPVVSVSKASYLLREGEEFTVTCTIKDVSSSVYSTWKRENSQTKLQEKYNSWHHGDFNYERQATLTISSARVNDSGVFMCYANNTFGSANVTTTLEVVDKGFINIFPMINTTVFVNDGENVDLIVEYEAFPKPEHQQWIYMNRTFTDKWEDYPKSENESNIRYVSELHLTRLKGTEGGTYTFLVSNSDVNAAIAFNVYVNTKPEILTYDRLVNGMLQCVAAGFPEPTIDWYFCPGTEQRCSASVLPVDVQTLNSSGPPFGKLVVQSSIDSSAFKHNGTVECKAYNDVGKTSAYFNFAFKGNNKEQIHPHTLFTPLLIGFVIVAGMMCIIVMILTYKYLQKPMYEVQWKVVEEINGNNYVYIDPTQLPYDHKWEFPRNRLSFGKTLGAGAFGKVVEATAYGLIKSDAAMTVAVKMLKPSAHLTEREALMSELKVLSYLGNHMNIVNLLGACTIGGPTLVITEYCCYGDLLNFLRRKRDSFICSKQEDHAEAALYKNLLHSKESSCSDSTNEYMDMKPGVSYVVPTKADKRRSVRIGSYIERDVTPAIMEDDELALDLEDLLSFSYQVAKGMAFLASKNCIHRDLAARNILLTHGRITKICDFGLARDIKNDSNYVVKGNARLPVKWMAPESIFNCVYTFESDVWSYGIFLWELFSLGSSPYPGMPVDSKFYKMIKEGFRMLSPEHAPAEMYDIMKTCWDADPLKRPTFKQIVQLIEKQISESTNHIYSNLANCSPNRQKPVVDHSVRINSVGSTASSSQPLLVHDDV

Data set [2] in a line: Clearance in iv dosed rat. Format: ADME, organism-based. As to conditions: in vivo.
The subject of the next data set is MV4-11. The data set can be described thus: Cytotoxicity against human MV411 cells.
The nature of data set [3]: Half life in iv dosed rat. The class given is ADME, organism-based. As to conditions: in vivo.
Data set [4] deals with T1, Interleukin-1 receptor-associated kinase 4 (Homo sapiens, UniProt Q9NWZ3).
T1 sequence (Q9NWZ3 whole entry): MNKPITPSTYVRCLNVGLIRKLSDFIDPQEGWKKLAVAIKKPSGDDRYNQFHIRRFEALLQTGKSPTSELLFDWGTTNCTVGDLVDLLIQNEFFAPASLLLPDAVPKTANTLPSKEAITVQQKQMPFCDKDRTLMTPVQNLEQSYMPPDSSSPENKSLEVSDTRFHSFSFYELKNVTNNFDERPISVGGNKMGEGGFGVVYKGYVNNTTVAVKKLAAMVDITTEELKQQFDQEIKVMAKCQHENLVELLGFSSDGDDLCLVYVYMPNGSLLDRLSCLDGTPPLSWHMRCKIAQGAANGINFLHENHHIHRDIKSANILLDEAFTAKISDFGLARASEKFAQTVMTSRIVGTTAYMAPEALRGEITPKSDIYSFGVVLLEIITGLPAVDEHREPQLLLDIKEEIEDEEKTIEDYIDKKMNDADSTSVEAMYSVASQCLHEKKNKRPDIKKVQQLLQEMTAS
The data set is described as follows: Inhibition of IRAK4 by spectrophotometry.

In data set [5] the target is Tyrosine-protein kinase JAK2 (Homo sapiens, UniProt O60674). The data set is described as follows: Inhibition of JAK2 by spectrophotometry.
Chain of Tyrosine-protein kinase JAK2 (O60674 whole entry): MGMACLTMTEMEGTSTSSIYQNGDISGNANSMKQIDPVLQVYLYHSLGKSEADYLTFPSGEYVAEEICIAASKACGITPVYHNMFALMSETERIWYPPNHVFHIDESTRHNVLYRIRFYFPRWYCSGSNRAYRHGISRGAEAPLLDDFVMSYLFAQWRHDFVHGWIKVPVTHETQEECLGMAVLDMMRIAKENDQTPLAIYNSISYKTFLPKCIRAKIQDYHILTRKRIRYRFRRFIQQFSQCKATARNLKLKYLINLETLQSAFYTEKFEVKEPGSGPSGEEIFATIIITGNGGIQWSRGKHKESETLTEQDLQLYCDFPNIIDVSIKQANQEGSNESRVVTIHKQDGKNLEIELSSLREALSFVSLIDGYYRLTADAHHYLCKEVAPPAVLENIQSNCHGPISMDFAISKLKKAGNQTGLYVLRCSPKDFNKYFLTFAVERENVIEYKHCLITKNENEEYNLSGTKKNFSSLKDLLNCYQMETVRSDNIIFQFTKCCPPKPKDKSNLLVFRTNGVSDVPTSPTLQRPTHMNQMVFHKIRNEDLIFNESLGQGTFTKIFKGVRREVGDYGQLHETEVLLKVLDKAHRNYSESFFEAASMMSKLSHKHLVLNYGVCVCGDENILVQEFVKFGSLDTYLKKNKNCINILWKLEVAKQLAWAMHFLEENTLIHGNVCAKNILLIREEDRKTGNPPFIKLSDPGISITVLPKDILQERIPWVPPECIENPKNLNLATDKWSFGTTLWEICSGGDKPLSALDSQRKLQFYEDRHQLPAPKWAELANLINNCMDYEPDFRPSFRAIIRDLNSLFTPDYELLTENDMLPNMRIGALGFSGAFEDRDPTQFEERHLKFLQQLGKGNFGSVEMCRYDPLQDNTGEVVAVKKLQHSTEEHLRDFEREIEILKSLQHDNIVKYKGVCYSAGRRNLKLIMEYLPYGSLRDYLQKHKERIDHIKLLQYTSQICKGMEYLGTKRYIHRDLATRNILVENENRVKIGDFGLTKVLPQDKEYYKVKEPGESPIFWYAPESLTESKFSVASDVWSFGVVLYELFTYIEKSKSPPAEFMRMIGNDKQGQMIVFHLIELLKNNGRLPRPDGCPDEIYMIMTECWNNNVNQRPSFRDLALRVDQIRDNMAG
For the next data set, the target named is T2, Aurora kinase A (Homo sapiens, UniProt O14965).
T2 sequence (O14965 whole entry): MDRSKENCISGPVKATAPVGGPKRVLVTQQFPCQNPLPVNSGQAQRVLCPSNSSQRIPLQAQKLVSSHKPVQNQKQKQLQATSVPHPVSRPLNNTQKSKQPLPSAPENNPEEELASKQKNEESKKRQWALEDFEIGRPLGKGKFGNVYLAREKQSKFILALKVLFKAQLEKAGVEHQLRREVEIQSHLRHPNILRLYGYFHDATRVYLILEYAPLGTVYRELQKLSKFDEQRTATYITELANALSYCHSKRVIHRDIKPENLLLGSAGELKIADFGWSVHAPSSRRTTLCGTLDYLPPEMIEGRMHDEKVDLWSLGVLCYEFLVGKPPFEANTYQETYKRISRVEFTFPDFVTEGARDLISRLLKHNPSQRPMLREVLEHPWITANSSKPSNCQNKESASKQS
The data set can be described thus: Inhibition of Aurora A by spectrophotometry.

The target of data set [6] is T3, Receptor-type tyrosine-protein kinase FLT3 (Homo sapiens, UniProt P36888).
T3 sequence (P36888 whole entry): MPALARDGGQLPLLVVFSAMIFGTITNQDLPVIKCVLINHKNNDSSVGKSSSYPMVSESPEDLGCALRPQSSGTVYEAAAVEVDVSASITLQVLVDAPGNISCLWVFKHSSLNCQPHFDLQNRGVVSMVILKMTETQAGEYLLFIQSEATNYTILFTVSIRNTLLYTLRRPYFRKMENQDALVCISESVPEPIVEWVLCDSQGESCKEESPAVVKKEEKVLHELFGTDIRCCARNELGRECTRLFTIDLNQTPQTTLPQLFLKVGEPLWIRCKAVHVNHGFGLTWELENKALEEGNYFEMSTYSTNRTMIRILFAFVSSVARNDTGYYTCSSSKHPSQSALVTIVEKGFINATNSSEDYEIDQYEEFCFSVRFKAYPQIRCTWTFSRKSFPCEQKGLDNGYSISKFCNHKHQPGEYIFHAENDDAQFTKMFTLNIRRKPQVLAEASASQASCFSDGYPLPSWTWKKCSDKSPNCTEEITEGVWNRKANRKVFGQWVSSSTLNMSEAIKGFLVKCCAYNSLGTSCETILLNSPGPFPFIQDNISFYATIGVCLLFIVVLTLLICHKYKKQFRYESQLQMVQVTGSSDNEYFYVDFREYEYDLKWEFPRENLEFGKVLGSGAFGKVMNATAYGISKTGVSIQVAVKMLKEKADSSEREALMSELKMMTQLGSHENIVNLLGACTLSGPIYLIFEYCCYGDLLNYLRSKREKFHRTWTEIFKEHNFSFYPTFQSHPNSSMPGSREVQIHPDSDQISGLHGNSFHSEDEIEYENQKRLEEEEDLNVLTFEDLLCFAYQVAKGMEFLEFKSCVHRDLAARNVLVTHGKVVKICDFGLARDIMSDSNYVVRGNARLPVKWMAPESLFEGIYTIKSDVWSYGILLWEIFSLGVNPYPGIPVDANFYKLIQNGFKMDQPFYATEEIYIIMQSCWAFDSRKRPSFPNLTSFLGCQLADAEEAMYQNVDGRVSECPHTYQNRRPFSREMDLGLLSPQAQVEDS
The data set is described as follows: Displacement of [33P]ATP from human recombinant FLT3 domain after 20 mins by scintillation counting.

The term Ki denotes a dissociation constant, usually derived from enzyme kinetics or from competition with a known ligand. The term clearance denotes the volume of plasma or blood freed of the substance per unit of time. A lower clearance goes with a low capacity for elimination. A word on the IC50: it is the concentration that gives 50% inhibition. As usually defined, the half-life is the time needed for the level to fall by half in the phase considered. For `Nc1nc(Nc2ccc(C(=O)N3CCOCC3)cc2)nn1-c1ccccn1`, the Ki in data set [1] was found to be 21 nM. The compound also returned a clearance in data set [2] of 4.4 mL/min/kg. The compound also gave an IC50 in the data set with MV4-11 of 2 nM. In addition, in data set [3], the half-life was 2.22 h.

Take `Nc1nc(Nc2ccc(OCCCN3CCOCC3)cc2)nn1-c1ccccn1`: the Ki in data set [1] is < 50 nM. In data set [2], this compound came in with a clearance of 67.2 mL/min/kg. The compound also had a half-life in data set [3] of 0.93 h.

On to `CC(=O)Nc1ccc(Nc2nc(N)n(-c3ccccn3)n2)cc1`, for which, in data set [1], the Ki was determined as 240 nM. In data set [2], this compound showed a clearance of 42.1 mL/min/kg. The IC50 with MV4-11 is 18 nM. The half-life in data set [3] is 1.33 h.

In data set [2], `Nc1nc(Nc2ccc(N3CCOCC3)cc2)nn1-c1ccccn1` gave a clearance of 31.1 mL/min/kg. The same compound had an IC50 in the data set on MV4-11 of 2 nM. Also, in data set [3], the half-life is 2.84 h.

As for `COc1ccccc1Nc1nc(N)n(-c2ccccn2)n1`, the Ki is 12 nM in data set [1]; 420 nM in data set [4]; > 4000 nM in data set [5]; > 7000 nM at Aurora kinase A; 15 nM in data set [6].

In the case of `COc1ccccc1Nc1nc(N)n(-c2cc(NCCN(C)C)ncn2)n1`, the Ki was 270 nM in data set [1]; 78 nM in data set [4]; > 4000 nM in data set [5]; 2100 nM at Aurora kinase A; 1 nM in data set [6].

As for `Nc1nc(Nc2cc(N3CCOCC3)ccc2F)nn1-c1ccccn1`, the inhibition constant (Ki) in data set [1] was 37 nM; in data set [4], 440 nM; in data set [5], 590 nM; at Aurora kinase A, > 3000 nM; in data set [6], 12 nM.

As to `CN1CCC(c2cccc(Nc3nc(N)n(-c4ccccn4)n3)c2)CC1`, the inhibition constant Ki is < 50 nM in data set [1] and < 1 nM in data set [6]. This compound came in with a clearance in data set [2] of 174 mL/min/kg. Further, the half-maximal inhibitory concentration (IC50) in the data set on MV4-11 was < 1 nM. In data set [3], this compound showed a half-life of 2.48 h.

On to `COc1cc(N2CCOCC2)ccc1Nc1nc(N)n(-c2ccc(C#N)cn2)n1`, for which the Ki was 205 nM in data set [1]; 340 nM in data set [4]; > 4000 nM in data set [5]; 2600 nM on Aurora kinase A; 22 nM in data set [6].

With `Nc1nc(Nc2cccc(C(=O)N3CCOCC3)c2)nn1-c1ccccn1`, the inhibitory constant (Ki) in data set [1] came to 10 nM. In addition, the clearance in data set [2] is 16.7 mL/min/kg. Moreover, the half-life in data set [3] is 2.92 h.

The compound `Nc1nc(Nc2ccc([C@H]3CC[C@@H](N4CCOCC4)CC3)cc2)nn1-c1ccccn1` yielded a clearance in data set [2] of 77 mL/min/kg. For the same compound, half-maximal inhibition in the data set with MV4-11 (IC50) was put at 1 nM. Further, in data set [6], the Ki worked out at 5 nM. The compound also gave a half-life in data set [3] of 1.6 h.

Compound `CN1CCC(c2ccc(Nc3nc(N)n(-c4ccccn4)n3)cc2)CC1` returned a clearance in data set [2] of 77.1 mL/min/kg. This compound also gave a half-maximal inhibitory concentration (IC50) in the data set on MV4-11 of 0.3 nM. Further, the half-life in data set [3] is 2.45 h.

On to `N#Cc1ccc(-n2nc(Nc3ccccc3Cl)nc2N)nc1`, for which the inhibition constant Ki is 36 nM in data set [4], > 4000 nM in data set [5], > 2500 nM on Aurora kinase A and 15 nM in data set [6].

In turn, `Nc1nc(Nc2ccc(C(=O)NCCN3CCOCC3)cc2)nn1-c1ccccn1` gave a clearance in data set [2] of 63.9 mL/min/kg. Also, the IC50 with MV4-11 came out at 0.9 nM. In data set [3], this compound showed a half-life of 1.61 h.

Consider `Nc1nc(Nc2ccc(C(O)CCCN3CCOCC3)cc2)nn1-c1ccccn1` (stereo not given), for which, in data set [1], the Ki was < 50 nM. In addition, in data set [2], the clearance amounted to 17.7 mL/min/kg. Also, it took 1 nM to reach half-maximal inhibition in the data set on MV4-11 (IC50). Besides, the half-life in data set [3] was 1.03 h.

`Nc1nc(Nc2ccccc2Cl)nn1-c1ccccn1`: the inhibition constant Ki is 1200 nM in data set [4], > 4000 nM in data set [5], 2000 nM on Aurora kinase A and 18 nM in data set [6].

Take `COc1ccc(Nc2nc(N)n(-c3ccccn3)n2)cc1OC`: the inhibitory constant (Ki) worked out at 9 nM in data set [1]; 43 nM in data set [4]; 67 nM in data set [5]; 103 nM at Aurora kinase A; 2.8 nM in data set [6].

Consider `CN1CCN(c2ccc(Nc3nc(N)n(-c4ccccn4)n3)cc2)CC1`, for which the clearance in data set [2] worked out at 84.4 mL/min/kg. Also, in the data set with MV4-11, the IC50 turned out to be 2 nM. This compound also showed a half-life in data set [3] of 2.54 h.

Take `CC(=O)N1CCC(c2ccc(Nc3nc(N)n(-c4ccccn4)n3)cc2)C1` (stereo not given): the Ki in data set [1] is < 50 nM. The same compound displayed a clearance in data set [2] of 25.1 mL/min/kg. Further, the midpoint of inhibition in the data set on MV4-11, the IC50, lay at 1 nM. In data set [3], the half-life was 1.42 h.

`CC(=O)Nc1cccc(Nc2nc(N)n(-c3ccccn3)n2)c1`: in data set [1], the Ki was determined as 180 nM. The same compound yielded a clearance in data set [2] of 44.6 mL/min/kg. Besides, the IC50 in the data set on MV4-11 was found to be 15 nM. This compound also had a half-life in data set [3] of 2.81 h.

Consider `COc1ccc(N2CCOCC2)cc1Nc1nc(N)n(-c2ccccn2)n1`, for which the inhibition constant Ki was 60 nM in data set [1]; 160 nM in data set [4]; > 4000 nM in data set [5]; > 4000 nM at Aurora kinase A; 6 nM in data set [6].
